Experimental data as given in ChEMBL document CHEMBL2069274, “Novel 3-nitro-1H-1,2,4-triazole-based amides and sulfonamides as potential antitrypanosomal agents” (J Med Chem, 2012).
Active and inactive are the calls of the source. No cut-off for these calls is given here.

Columns and labels:
[1] = system: L6; assay: Cytotoxicity against rat L6 cells; format: cell-based
Outline: (§1)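 96-well format screens: bloodstream-form T. b. rhodesiense trypomastigotes, T. cruzi amastigotes within infected L6 rat skeletal myoblasts, axenically grown L. donovani amastigotes, and uninfected L6 cells for cytotoxicity. IC50 (μM) obtained by linear regression from sigmoidal dose–inhibition curves.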

[2] = Selectivity index, ratio of IC50 for rat L6 cells to IC50 for Trypanosoma cruzi Tulahuen C4 amastigotes
[3] = system: Trypanosoma cruzi; assay: Ratio of benznidazole IC50 to compound IC50 for Trypanosoma cruzi Tulahuen C4 amastigotes; format: functional
[4] = system: Trypanosoma brucei rhodesiense; assay: Antitrypanosomal activity against Trypanosoma brucei rhodesiense STIB 900 trypomastigotes; format: functional, organism-based; outline: as §1
[5] = system: Leishmania donovani; assay: Antileishmanial activity against Leishmania donovani MHOM-ET67/L82 amastigotes; format: functional, organism-based; outline: as §1
[6] = Selectivity index, ratio of IC50 for rat L6 cells to IC50 for Trypanosoma brucei rhodesiense STIB900 trypomastigotes
[7] = system: Trypanosoma cruzi; assay: Antitrypanosomal activity against Trypanosoma cruzi Tulahuen C4 amastigotes; format: functional, organism-based; outline: as §1
[8] = system: Trypanosoma brucei brucei; assay: Antitrypanosomal activity against bloodstream form of Trypanosoma brucei brucei Lister 427 clone 221a; format: functional, organism-based
Outline: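 Bloodstream-form parasites seeded at 1 × 10^3 per ml in growth medium with a range of compound concentrations; where required, TbNTR expression induced with tetracycline (1 μg/mL). Incubation 3 days at 37 °C, then Alamar blue added for a further 16 h. Cell density read and IC50 determined.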

[9] = system: Trypanosoma brucei brucei; assay: Activity of Trypanosoma brucei brucei recombinant Type I nitroreductase assessed as oxidised NADH level by spectrophotometric analysis
Outline: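 His-tagged recombinant TbNTR, purified, assayed spectrophotometrically at 340 nm with nitrotriazole substrate (100 μM) and NADH (100 μM); activity expressed as nmol NADH oxidized min−1 mg−1 enzyme.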

[10] = system: Trypanosoma brucei brucei; assay: Antitrypanosomal activity against bloodstream form of Trypanosoma brucei brucei Lister 427 clone 221a overexpressing tet-inducible NTR in presence of tetracycline after 3 days; details: 72 h
[11] = system: Trypanosoma brucei brucei; assay: Selectivity ratio of IC50 for Trypanosoma brucei brucei Lister 427 clone 221a overexpressing tet-inducible NTR in absence of tetracycline to IC50 for Trypanosoma brucei brucei overexpressing tet-inducible NTR in presence of tetracyclin
[12] = system: Trypanosoma brucei brucei; assay: Antitrypanosomal activity against bloodstream form of Trypanosoma brucei brucei Lister 427 clone 221a overexpressing tet-inducible NTR in absence of tetracycline after 3 days; details: 72 h
[13] = target: Trypanothione reductase (Trypanosoma brucei brucei) (UniProt P39051); assay: Inhibition of Trypanosoma brucei brucei trypanothione reductase at <100 uM
Sequence of Trypanothione reductase (Trypanosoma brucei brucei) (P39051 whole entry, looked up): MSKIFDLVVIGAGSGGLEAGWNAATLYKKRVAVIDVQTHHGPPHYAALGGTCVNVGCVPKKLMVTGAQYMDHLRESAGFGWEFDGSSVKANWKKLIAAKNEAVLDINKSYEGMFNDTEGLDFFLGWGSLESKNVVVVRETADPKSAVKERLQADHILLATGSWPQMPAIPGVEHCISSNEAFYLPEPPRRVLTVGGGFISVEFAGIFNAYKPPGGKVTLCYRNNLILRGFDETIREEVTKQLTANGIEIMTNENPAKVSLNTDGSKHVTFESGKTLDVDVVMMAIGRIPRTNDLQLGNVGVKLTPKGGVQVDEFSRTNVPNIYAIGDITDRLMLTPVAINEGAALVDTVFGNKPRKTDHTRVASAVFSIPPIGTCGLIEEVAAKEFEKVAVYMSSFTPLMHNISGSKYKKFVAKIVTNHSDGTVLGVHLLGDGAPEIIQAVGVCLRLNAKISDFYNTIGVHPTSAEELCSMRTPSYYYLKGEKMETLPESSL

SMILES | IC50 [1] | selectivity ratio [2] | Ratio IC50 [3] | IC50 [4] | IC50 [5] | selectivity ratio [6] | IC50 [7] | IC50 [8] | Activity [9] | IC50 [10] | Ratio IC50 [11] | IC50 [12] | inhibition [13]
O=C(NCCn1cnc([N+](=O)[O-])n1)c1ccc(OC(F)(F)F)cc1 | > 261 µM | > 357 | 2.1 | 1.99 µM | 29.2 µM | > 131 | 0.73 µM | – | – | – | – | – | –
O=[N+]([O-])c1ncn(CCNS(=O)(=O)Cc2ccccc2)n1 | > 322 µM | > 48 | 0.2 | 8.39 µM | 113 µM | > 38.3 | 6.46 µM | – | – | – | – | – | –
O=[N+]([O-])c1ncn(CCCNS(=O)(=O)c2cc(C(F)(F)F)ccc2C(F)(F)F)n1 | 115 µM | 178 | 2.4 | 10.3 µM | 46.1 µM | – | 0.644 µM | > 10 µM | – | – | – | – | –
O=C(NCCCCn1cnc([N+](=O)[O-])n1)c1ccc(C(F)(F)F)cc1 | 104 µM | 591 | 8.9 | 0.501 µM | 7.93 µM | 208 | 0.176 µM | 0.9 µM | Active | 0.13 µM | 10 | 1.3 µM | –
O=C(Cn1cnc([N+](=O)[O-])n1)NCc1ccccc1 | 345 µM | 102 | 0.5 | 9.96 µM | 28.1 µM | – | 3.38 µM | > 10 µM | Active | – | – | – | –
Cn1ccnc1S(=O)(=O)NCCCn1cnc([N+](=O)[O-])n1 | > 318 µM | > 15 | 0.1 | 21.9 µM | 223 µM | > 14.5 | 20.6 µM | – | – | – | – | – | –
O=C(NCCCn1ccnc1[N+](=O)[O-])c1ccc(OC(F)(F)F)cc1 | 274 µM | 74 | 0.4 | 46.6 µM | 36 µM | – | 3.71 µM | – | – | – | – | – | –
O=C(NCCCn1cnc([N+](=O)[O-])n1)c1cccc(C(F)(F)F)c1 | > 292 µM | > 826 | 4.4 | 3.76 µM | 37.3 µM | – | 0.353 µM | > 10 µM | – | – | – | – | –
O=C(NCCCn1cnc([N+](=O)[O-])n1)c1cc(C(F)(F)F)cc(C(F)(F)F)c1 | 187 µM | 291 | 2.4 | 16.4 µM | 12.3 µM | 11.4 | 0.642 µM | > 10 µM | – | – | – | – | –
O=[N+]([O-])c1ncn(CCNS(=O)(=O)c2ccc(C(F)(F)F)cc2)n1 | 200 µM | 248 | 1.9 | 2.79 µM | 32.4 µM | – | 0.803 µM | > 10 µM | Active | – | – | – | –
O=C(NCCCn1cnc([N+](=O)[O-])n1)c1ccc(-c2ccccc2)cc1 | 117 µM | 2780 | 36.3 | 0.587 µM | 8.37 µM | 199 | 0.043 µM | 0.3 µM | – | 0.05 µM | 6 | 0.28 µM | –
O=C(NCCCn1cnc([N+](=O)[O-])n1)c1ccc(C(F)(F)F)nc1 | > 291 µM | > 84 | 0.5 | 3.55 µM | 96.5 µM | – | 3.46 µM | 7.9 µM | – | – | – | – | –
O=[N+]([O-])c1ncn(CCCNS(=O)(=O)c2cc(C(F)(F)F)cc(C(F)(F)F)c2)n1 | 109 µM | 338 | 4.9 | 11.3 µM | 20.7 µM | 9.6 | 0.322 µM | 6.6 µM | – | – | – | – | –
Cc1ccc(S(=O)(=O)NCCCn2cnc([N+](=O)[O-])n2)cc1 | > 308 µM | > 747 | 3.8 | 2.54 µM | 38.1 µM | > 121 | 0.412 µM | 4 µM | – | 0.24 µM | 23 | 5.63 µM | –
O=C(Cn1cnc([N+](=O)[O-])n1)NCc1ccc(C(F)(F)F)cc1 | 129 µM | 133 | 1.6 | 6.47 µM | 10.4 µM | – | 0.97 µM | 8.5 µM | – | – | – | – | inactive
O=C(Cn1ccnc1[N+](=O)[O-])NCc1ccccc1 [BENZNIDAZOLE] | – | – | – | – | – | – | 1.56 µM | – | – | 2.2 µM | 10 | 21.8 µM | –

SMILES | IC50 [1] | selectivity ratio [2] | Ratio IC50 [3] | IC50 [4] | IC50 [5] | selectivity ratio [6] | IC50 [7] | IC50 [8] | Activity [9] | IC50 [10] | Ratio IC50 [11] | IC50 [12] | inhibition [13]
Nc1nc(N)nc(Nc2ccc([As]3SCC(CO)S3)cc2)n1 (configuration not stated) [MELARSOPROL] | – | – | – | – | – | – | – | – | – | 0.0034 µM | 1 | 0.0034 µM | –
O=[N+]([O-])c1nccn1CCCNS(=O)(=O)c1ccc(C(F)(F)F)cc1 | 176 µM | 106 | 0.9 | 27.5 µM | 15.6 µM | – | 1.66 µM | – | – | – | – | – | inactive
O=[N+]([O-])c1ncn(CCCCNS(=O)(=O)c2ccc(C(F)(F)F)cc2)n1 | 84.9 µM | 120 | 2.2 | 0.354 µM | 7.79 µM | 240 | 0.71 µM | – | – | – | – | – | –
O=C(NCCCCn1cnc([N+](=O)[O-])n1)c1ccc(OC(F)(F)F)cc1 | > 268 µM | > 2380 | 13.8 | 1.39 µM | 13 µM | > 193 | 0.113 µM | 3.6 µM | – | 0.1 µM | 11 | 1.05 µM | inactive
O=C(Cn1cnc([N+](=O)[O-])n1)N1CCC(Cc2ccccc2)CC1 | 144 µM | 468 | 5.1 | 3.4 µM | 51.4 µM | – | 0.307 µM | > 10 µM | – | – | – | – | inactive
O=C(NCCCn1cnc([N+](=O)[O-])n1)Nc1cc(C(F)(F)F)cc(C(F)(F)F)c1 | 24.2 µM | 33 | 2.1 | 6.03 µM | 11.4 µM | 4 | 0.734 µM | 1 µM | – | 0.18 µM | 5 | 0.81 µM | –
O=C(NCCCn1ccnc1[N+](=O)[O-])c1ccc(C(F)(F)F)cc1 | 177 µM | 29 | 0.3 | 21.4 µM | 13.8 µM | – | 6.05 µM | – | – | – | – | – | –
COc1cc([C@@H]2c3cc4c(cc3[C@H](O)[C@H]3COC(=O)[C@H]23)OCO4)cc(OC)c1OC [PODOFILOX] | 0.022 µM | – | – | – | – | – | – | – | – | – | – | – | –
CC1CS(=O)(=O)CCN1/N=C/c1ccc([N+](=O)[O-])o1 (configuration not stated) [NIFURTIMOX] | – | – | – | – | – | – | – | – | Active | – | 13 | – | –
Cn1ccnc1S(=O)(=O)NCCn1cnc([N+](=O)[O-])n1 | > 332 µM | > 4 | 0 | 35.9 µM | > 332 µM | > 9.3 | 83.4 µM | – | – | – | – | – | –
O=[N+]([O-])c1ncn(CCCNS(=O)(=O)c2cccc3cccnc23)n1 | 208 µM | 519 | 3.9 | 6.52 µM | 32.9 µM | – | 0.4 µM | > 10 µM | – | – | – | – | –
O=C(NCCCn1cnc([N+](=O)[O-])n1)c1cnc2ccccc2n1 | > 306 µM | > 379 | 1.9 | 34.9 µM | 62.7 µM | – | 0.807 µM | > 10 µM | – | – | – | – | –
O=[N+]([O-])c1ncn(CCCNS(=O)(=O)c2ccc(-c3ccccc3)cc2)n1 | 50 µM | 1760 | 55.8 | 1.05 µM | 7.54 µM | – | 0.028 µM | 0.5 µM | – | 0.07 µM | 6 | 0.44 µM | –
O=C(NCCCCn1cnc([N+](=O)[O-])n1)c1ccc2ccccc2n1 | 91.5 µM | 691 | 11.8 | 4 µM | 13.4 µM | – | 0.132 µM | > 10 µM | Active | – | – | – | –
O=[N+]([O-])c1ncn(CCNS(=O)(=O)c2cc(C(F)(F)F)cc(C(F)(F)F)c2)n1 | 111 µM | 66.2 | 0.9 | 36.7 µM | 33.3 µM | 3 | 1.68 µM | 7.9 µM | – | – | – | – | –
O=[N+]([O-])c1ncn(CCCNS(=O)(=O)Cc2ccccc2)n1 | > 308 µM | > 138 | 0.7 | 6.49 µM | 79.4 µM | > 47.4 | 2.24 µM | – | – | – | – | – | –
